{"source": "paper PMC8861878", "about": "(The Journal of pharmacy and pharmacology, 2020)", "key": {"[1]": {"experiment": "Glucuronidation of isobavachin by MLM, enzyme kinetics", "assay_type": "in vitro ADME, mice"}, "CYP1A2": {"biological_target": "T1, CYP1A2 (Homo sapiens, UniProt P05177)", "T1 sequence (P05177 1-516)": "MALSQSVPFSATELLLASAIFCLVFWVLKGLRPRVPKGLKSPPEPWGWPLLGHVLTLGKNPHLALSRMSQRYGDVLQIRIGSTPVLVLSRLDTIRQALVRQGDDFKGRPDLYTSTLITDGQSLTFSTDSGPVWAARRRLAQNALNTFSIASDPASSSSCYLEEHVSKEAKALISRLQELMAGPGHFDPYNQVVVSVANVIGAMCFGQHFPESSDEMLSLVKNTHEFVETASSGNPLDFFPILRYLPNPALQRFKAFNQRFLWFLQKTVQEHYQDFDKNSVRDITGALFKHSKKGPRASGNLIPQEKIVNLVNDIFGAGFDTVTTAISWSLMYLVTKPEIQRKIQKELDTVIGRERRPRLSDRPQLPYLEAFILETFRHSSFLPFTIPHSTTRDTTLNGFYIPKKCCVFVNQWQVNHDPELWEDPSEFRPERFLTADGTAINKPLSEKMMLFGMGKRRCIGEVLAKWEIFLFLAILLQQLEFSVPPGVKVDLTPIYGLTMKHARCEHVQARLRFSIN", "experiment": "Inhibition of CYP1A2", "assay_type": "in vitro ADME", "conditions": "isobavachin 1, 10, 100 μM; substrate phenacetin (100 μM)", "outline": "(§1)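 Recombinant human CYPs (CYP1A2 and 3A4 at 0.05 mg/ml; CYP2C8 and 2E1 at 0.1 mg/ml) with probe substrate in Tris-HCl 50 mM pH 7.4, MgCl2 5 mM and NADPH 1 mM at 37 °C for 60 min. Run without (control) or with test compound at 1, 10 or 100 μM. Acetonitrile stop; metabolite by UHPLC-TQD-MS; activity versus control, triplicate.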"}, "[2]": {"experiment": "Glucuronidation of isobavachin by pooled HLM, enzyme kinetics", "assay_type": "in vitro ADME, human"}, "[3]": {"experiment": "Mono-oxidation of isobavachin by MLM, enzyme kinetics", "assay_type": "in vitro ADME, mice"}, "CYP3A4": {"biological_target": "CYP3A4 (Homo sapiens, UniProt P08684)", "sequence (P08684 whole entry)": "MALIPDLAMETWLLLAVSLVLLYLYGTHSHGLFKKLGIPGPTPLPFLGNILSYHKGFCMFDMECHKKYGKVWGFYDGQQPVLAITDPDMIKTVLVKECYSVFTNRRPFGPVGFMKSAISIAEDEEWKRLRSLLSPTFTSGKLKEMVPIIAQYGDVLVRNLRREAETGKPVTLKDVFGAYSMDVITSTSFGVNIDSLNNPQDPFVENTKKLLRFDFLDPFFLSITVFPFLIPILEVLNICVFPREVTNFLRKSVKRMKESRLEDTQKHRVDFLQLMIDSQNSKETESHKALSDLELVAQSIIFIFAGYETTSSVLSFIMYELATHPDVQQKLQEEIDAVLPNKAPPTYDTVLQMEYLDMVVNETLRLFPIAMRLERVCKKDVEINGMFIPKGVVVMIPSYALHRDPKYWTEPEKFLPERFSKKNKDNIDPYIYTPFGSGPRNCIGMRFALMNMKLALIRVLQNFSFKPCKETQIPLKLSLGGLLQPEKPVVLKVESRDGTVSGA", "experiment": "Inhibition of CYP3A4", "assay_type": "in vitro ADME", "conditions": "isobavachin 1, 10, 100 μM; substrate nifedipine (40 μM)", "outline": "as §1"}, "UGT1A1": {"biological_target": "T2, UGT1A1 (Homo sapiens, UniProt P22309)", "T2 sequence (P22309 26-533)": "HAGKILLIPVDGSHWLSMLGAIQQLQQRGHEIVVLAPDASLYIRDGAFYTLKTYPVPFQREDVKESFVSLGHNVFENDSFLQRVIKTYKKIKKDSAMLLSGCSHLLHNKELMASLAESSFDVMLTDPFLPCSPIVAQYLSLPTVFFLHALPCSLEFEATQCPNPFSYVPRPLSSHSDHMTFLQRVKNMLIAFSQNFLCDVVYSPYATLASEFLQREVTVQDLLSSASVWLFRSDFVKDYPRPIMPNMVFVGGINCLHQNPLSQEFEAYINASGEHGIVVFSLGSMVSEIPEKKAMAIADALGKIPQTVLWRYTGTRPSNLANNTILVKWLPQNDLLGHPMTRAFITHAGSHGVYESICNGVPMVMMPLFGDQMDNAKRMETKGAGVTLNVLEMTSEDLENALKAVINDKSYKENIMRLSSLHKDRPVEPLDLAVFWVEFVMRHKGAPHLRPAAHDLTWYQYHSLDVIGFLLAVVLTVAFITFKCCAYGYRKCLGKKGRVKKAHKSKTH", "experiment": "Inhibition of UGT1A1", "assay_type": "in vitro ADME"}, "CYP2C19": {"biological_target": "CYP2C19 (Homo sapiens, UniProt P33261)", "sequence (P33261 whole entry)": "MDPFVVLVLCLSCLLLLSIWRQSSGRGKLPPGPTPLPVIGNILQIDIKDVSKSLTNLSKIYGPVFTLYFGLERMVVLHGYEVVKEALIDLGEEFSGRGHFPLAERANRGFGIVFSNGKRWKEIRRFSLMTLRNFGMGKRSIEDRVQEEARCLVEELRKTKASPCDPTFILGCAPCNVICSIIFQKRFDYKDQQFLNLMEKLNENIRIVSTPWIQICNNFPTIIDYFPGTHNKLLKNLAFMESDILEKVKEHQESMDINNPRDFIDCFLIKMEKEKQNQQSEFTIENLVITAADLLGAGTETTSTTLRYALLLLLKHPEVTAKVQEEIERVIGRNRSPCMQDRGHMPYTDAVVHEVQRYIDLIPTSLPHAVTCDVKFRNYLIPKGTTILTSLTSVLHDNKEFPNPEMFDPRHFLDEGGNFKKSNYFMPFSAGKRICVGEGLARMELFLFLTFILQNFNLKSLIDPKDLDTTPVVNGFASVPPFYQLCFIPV", "experiment": "Inhibition of CYP2C19", "assay_type": "in vitro ADME"}, "UGT2B7": {"biological_target": "T3, UGT2B7 (Homo sapiens, UniProt P16662)", "T3 sequence (P16662 24-529)": "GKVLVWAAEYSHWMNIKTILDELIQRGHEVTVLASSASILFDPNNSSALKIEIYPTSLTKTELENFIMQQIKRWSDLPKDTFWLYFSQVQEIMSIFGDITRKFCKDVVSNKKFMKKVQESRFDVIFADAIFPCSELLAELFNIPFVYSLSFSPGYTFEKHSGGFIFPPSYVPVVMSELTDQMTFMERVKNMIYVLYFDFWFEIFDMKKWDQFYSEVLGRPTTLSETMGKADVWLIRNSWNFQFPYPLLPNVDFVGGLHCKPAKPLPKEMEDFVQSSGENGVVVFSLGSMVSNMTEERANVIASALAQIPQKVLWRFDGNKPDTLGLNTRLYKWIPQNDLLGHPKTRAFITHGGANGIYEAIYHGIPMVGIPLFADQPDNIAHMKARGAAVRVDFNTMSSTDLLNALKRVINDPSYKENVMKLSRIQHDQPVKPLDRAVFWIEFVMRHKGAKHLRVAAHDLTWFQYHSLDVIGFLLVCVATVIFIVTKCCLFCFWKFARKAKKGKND", "experiment": "Inhibition of UGT2B7", "assay_type": "in vitro ADME"}, "expressed CYP enzymes": {"tested_on": "expressed CYP enzymes", "experiment": "Reaction phenotyping with expressed CYP enzymes", "assay_type": "in vitro ADME, human", "conditions": "isobavachin at 10 μM (Figure S4A)"}, "expressed UGT enzymes": {"tested_on": "expressed UGT enzymes", "experiment": "Reaction phenotyping with expressed UGT enzymes", "assay_type": "in vitro ADME, human", "conditions": "isobavachin at 10 μM (Figure S4B)"}, "[4]": {"conditions": "formation of G2, substrate inhibition model"}, "[5]": {"conditions": "based on the smallest AIC and SC values"}}, "note": "Several values for one entry are separate records, joined by “and”; a condition that tells them apart may be missing. Identical values can stand only once."}
{"compound": "CC(C)=CCc1c(O)ccc2c1O[C@H](c1ccc(O)cc1)CC2=O", "note": "[isobavachin]", "values": [{"measurement": "CLint (CLmax)", "setting": "[1]; formation of G1, Michaelis–Menten model", "value": "144.94 ± 11.20", "unit": "μl/min per mg"}, {"measurement": "CLint (CLmax)", "setting": "[1]; [4]", "value": "29.60 ± 9.00", "unit": "μl/min per mg"}, {"measurement": "inhibitory effects", "setting": "CYP1A2", "value": "negligible or weak"}, {"measurement": "CLint (CLmax)", "setting": "[2]; formation of G1, Hill equation (CLmax)", "value": "148.79 ± 9.36", "unit": "μl/min per mg"}, {"measurement": "CLint (CLmax)", "setting": "[2]; [4]", "value": "21.82 ± 4.35", "unit": "μl/min per mg"}, {"measurement": "CLint (CLmax)", "setting": "[3]; formation of M1, Michaelis–Menten model", "value": "35.46 μl/min per mg and 35.46 ± 5.98 μl/min per mg"}, {"measurement": "CLint (CLmax)", "setting": "[3]; formation of M2, substrate inhibition model", "value": "64.32 μl/min per mg and 64.32 ± 17.18 μl/min per mg"}, {"measurement": "CLint (CLmax)", "setting": "[3]; formation of M3, substrate inhibition model", "value": "47.43 μl/min per mg and 47.43 ± 7.99 μl/min per mg"}, {"measurement": "inhibitory effects", "setting": "CYP3A4", "value": "negligible or weak"}, {"measurement": "IC50", "setting": "UGT1A1", "value": "1530 ± 390", "unit": "nM"}, {"measurement": "residual activities", "setting": "UGT1A1; 10 μM isobavachin", "value": "4.58 % of the negative control"}, {"measurement": "Ki", "setting": "UGT1A1; Ki, substrate estradiol, competitive model (selected, smallest AIC and SC)", "value": "3.05 ± 0.41", "unit": "µM"}, {"measurement": "Inhibition type", "setting": "UGT1A1; [5]", "value": "competitive inhibition"}, {"measurement": "α", "setting": "UGT1A1; substrate estradiol, mixed-type model", "value": "8.01 ± 2.56"}, {"measurement": "IC50", "setting": "CYP2C19", "value": "270 ± 70", "unit": "nM"}, {"measurement": "residual activities", "setting": "CYP2C19; 10 μM isobavachin", "value": "0 % of the negative control"}, {"measurement": "Ki", "setting": "CYP2C19; substrate mephenytoin, competitive model (selected, smallest AIC and SC)", "value": 1550, "unit": "nM"}, {"measurement": "Ki", "setting": "CYP2C19; substrate mephenytoin, mixed-type model (not selected)", "value": "1550 ± 530", "unit": "nM"}, {"measurement": "Ki", "setting": "CYP2C19; substrate mephenytoin, non-competitive model (not selected)", "value": "3340 ± 490", "unit": "nM"}, {"measurement": "Inhibition type", "setting": "CYP2C19; [5]", "value": "competitive inhibition"}, {"measurement": "α", "setting": "CYP2C19; substrate mephenytoin, mixed-type model", "value": ">>1"}, {"measurement": "IC50", "setting": "UGT2B7", "value": "90 ± 10", "unit": "nM"}, {"measurement": "residual activities", "setting": "UGT2B7; 10 μM isobavachin", "value": "19.32 % of the negative control"}, {"measurement": "Ki", "setting": "UGT2B7; substrate zidovudine, mixed-type model (not selected)", "value": "40 ± 10", "unit": "nM"}, {"measurement": "Ki", "setting": "UGT2B7; substrate zidovudine, non-competitive model (selected, smallest AIC and SC)", "value": "50 ± 10", "unit": "nM"}, {"measurement": "Inhibition type", "setting": "UGT2B7; [5]", "value": "non-competitive inhibition mode"}, {"measurement": "α", "setting": "UGT2B7; substrate zidovudine, mixed-type model", "value": "1.80 ± 0.93"}, {"measurement": "CYP isozymes participating in oxidation", "setting": "expressed CYP enzymes", "value": "CYP1A1, 1A2, 1B1, 2C8, 2C9, 2C19 and 2D6 all participated in the oxidation"}, {"measurement": "UGT enzymes involved in glucuronidation", "setting": "expressed UGT enzymes", "value": "UGT1A1, 1A6, 1A7, 1A8, 1A9 and 2B4 have an important role in glucuronidation reaction"}]}
